{
  "source": "ChEMBL document CHEMBL5724801",
  "about": "“EUbOPEN Chemogenomics Library - Multiplex” (2024)",
  "key": {"[1]": {"system": "Fibroblast", "assay": "Multiplex assay against human fibroblast", "type": "toxicity, cell-based", "method_in_brief": "(§1)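 Phenotypes for tubulin, mitochondrial mass and membrane permeability are expressed as per cents of healthy-nucleus cells. Cells were stained live at seeding with Hoechst33342, BioTracker Green Microtubule Cytoskeleton Dye, MitoTracker Red and Annexin V Alexa Fluor 680, then imaged after compound addition on a CQ1 microscope at 37°C and 5% CO2. Machine-learning gating in CellPathfinder separated Hoechst high-intensity objects from normal cells, divided normal cells by nuclear state (healthy, pyknosed, fragmented) and divided pyknosed cells into mitotic or apoptotic.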"}, "[2]": {"system": "HEK-293T", "assay": "Multiplex assay against HEK293T", "type": "toxicity, cell-based", "settings": "human", "method_in_brief": "as §1"}, "[3]": {"settings": "12 h, 1 µM, compound concentration 1 uM"}, "[4]": {"settings": "12 h, 10 µM, compound concentration 10 uM"}, "[5]": {"settings": "24 h, 1 µM, compound concentration 1 uM"}, "[6]": {"settings": "24 h, 10 µM, compound concentration 10 uM"}, "[7]": {"settings": "48 h, 1 µM, compound concentration 1 uM"}, "[8]": {"settings": "48 h, 10 µM, compound concentration 10 uM"}},
  "note": "“And” between values parts separate entries of the source, which are not always exact repeats. Equal values may be shown once.",
  "data": [
    {"molecule": "CN(C)CCCn1cc(C2=C(c3c[nH]c4ccccc34)C(=O)NC2=O)c2ccccc21", "note": "[GF-109203]", "values": [
      {"measurement": "Population Apoptotic (%)", "setting": "[1]; [3]", "result": "9.09% and 22.5%"},
      {"measurement": "Population Healthy Nuclei (%)", "setting": "[1]; [3]", "result": "57.53% and 77.2%"},
      {"measurement": "Population Hoechst High Intensity Objects (%)", "setting": "[1]; [3]", "result": 0, "unit": "%"},
      {"measurement": "Population Membrane Permeable-Phenotype (%)", "setting": "[1]; [3]", "result": "4.67% and 8.05%"},
      {"measurement": "Population Mitochondria Different-Phenotype (%)", "setting": "[1]; [3]", "result": "13.08% and 28.19%"},
      {"measurement": "Population Mitotic Cells (%)", "setting": "[1]; [3]", "result": "90.91% and 77.5%"},
      {"measurement": "Population Normal (%)", "setting": "[1]; [3]", "result": 100, "unit": "%"},
      {"measurement": "Population Pyknosed Nuclei (%)", "setting": "[1]; [3]", "result": "29.57% and 20.73%"},
      {"measurement": "Population Tubulin-Different-Phenotype (%)", "setting": "[1]; [3]", "result": "29.91% and 44.3%"},
      {"measurement": "Total Cell Count", "setting": "[1]; [3]", "result": "186 and 193"},
      {"measurement": "Population Apoptotic (%)", "setting": "[1]; [4]", "result": "5.95% and 14.93%"},
      {"measurement": "Population Fragmented Nuclei (%)", "setting": "[1]; [4]", "result": "4.14% and 6.85%"},
      {"measurement": "Population Healthy Nuclei (%)", "setting": "[1]; [4]", "result": "46.15% and 47.26%"},
      {"measurement": "Population Hoechst High Intensity Objects (%)", "setting": "[1]; [4]", "result": 0, "unit": "%"},
      {"measurement": "Population Membrane Permeable-Phenotype (%)", "setting": "[1]; [4]", "result": "14.1% and 14.49%"},
      {"measurement": "Population Mitochondria Different-Phenotype (%)", "setting": "[1]; [4]", "result": "57.69% and 36.23%"},
      {"measurement": "Population Mitotic Cells (%)", "setting": "[1]; [4]", "result": "94.05% and 85.07%"},
      {"measurement": "Population Normal (%)", "setting": "[1]; [4]", "result": 100, "unit": "%"},
      {"measurement": "Population Pyknosed Nuclei (%)", "setting": "[1]; [4]", "result": "49.7% and 45.89%"},
      {"measurement": "Population Tubulin-Different-Phenotype (%)", "setting": "[1]; [4]", "result": "84.62% and 86.96%"},
      {"measurement": "Total Cell Count", "setting": "[1]; [4]", "result": "169 and 146"},
      {"measurement": "Population Fragmented Nuclei (%)", "setting": "[1]; [5]", "result": "6.12% and 5.42%"},
      {"measurement": "Population Healthy Nuclei (%)", "setting": "[1]; [5]", "result": "63.78% and 77.34%"},
      {"measurement": "Population Hoechst High Intensity Objects (%)", "setting": "[1]; [5]", "result": 0, "unit": "%"},
      {"measurement": "Population Membrane Permeable-Phenotype (%)", "setting": "[1]; [5]", "result": "11.2% and 2.55%"},
      {"measurement": "Population Mitochondria Different-Phenotype (%)", "setting": "[1]; [5]", "result": "10.4% and 22.93%"},
      {"measurement": "Population Mitotic Cells (%)", "setting": "[1]; [5]", "result": "98.31% and 85.71%"},
      {"measurement": "Population Normal (%)", "setting": "[1]; [5]", "result": 100, "unit": "%"},
      {"measurement": "Population Pyknosed Nuclei (%)", "setting": "[1]; [5]", "result": "30.1% and 17.24%"},
      {"measurement": "Population Tubulin-Different-Phenotype (%)", "setting": "[1]; [5]", "result": "35.2% and 51.59%"},
      {"measurement": "Total Cell Count", "setting": "[1]; [5]", "result": "196 and 203"},
      {"measurement": "Population Fragmented Nuclei (%)", "setting": "[1]; [6]", "result": "6.7% and 5.38%"},
      {"measurement": "Population Healthy Nuclei (%)", "setting": "[1]; [6]", "result": "54.19% and 38.46%"},
      {"measurement": "Population Hoechst High Intensity Objects (%)", "setting": "[1]; [6]", "result": 0, "unit": "%"},
      {"measurement": "Population Membrane Permeable-Phenotype (%)", "setting": "[1]; [6]", "result": "11.34% and 10%"},
      {"measurement": "Population Mitochondria Different-Phenotype (%)", "setting": "[1]; [6]", "result": "50.52% and 40%"},
      {"measurement": "Population Mitotic Cells (%)", "setting": "[1]; [6]", "result": "95.71% and 80.82%"},
      {"measurement": "Population Normal (%)", "setting": "[1]; [6]", "result": 100, "unit": "%"},
      {"measurement": "Population Pyknosed Nuclei (%)", "setting": "[1]; [6]", "result": "39.11% and 56.15%"},
      {"measurement": "Population Tubulin-Different-Phenotype (%)", "setting": "[1]; [6]", "result": "94.85% and 94%"},
      {"measurement": "Total Cell Count", "setting": "[1]; [6]", "result": "179 and 130"},
      {"measurement": "Population Fragmented Nuclei (%)", "setting": "[1]; [7]", "result": "9.05% and 3.52%"},
      {"measurement": "Population Healthy Nuclei (%)", "setting": "[1]; [7]", "result": "77.62% and 88.94%"},
      {"measurement": "Population Hoechst High Intensity Objects (%)", "setting": "[1]; [7]", "result": 0, "unit": "%"},
      {"measurement": "Population Membrane Permeable-Phenotype (%)", "setting": "[1]; [7]", "result": "3.07% and 7.91%"},
      {"measurement": "Population Mitochondria Different-Phenotype (%)", "setting": "[1]; [7]", "result": "12.27% and 18.64%"},
      {"measurement": "Population Mitotic Cells (%)", "setting": "[1]; [7]", "result": "92.86% and 66.67%"},
      {"measurement": "Population Normal (%)", "setting": "[1]; [7]", "result": 100, "unit": "%"},
      {"measurement": "Population Pyknosed Nuclei (%)", "setting": "[1]; [7]", "result": "13.33% and 7.54%"},
      {"measurement": "Population Tubulin-Different-Phenotype (%)", "setting": "[1]; [7]", "result": "25.15% and 48.02%"},
      {"measurement": "Total Cell Count", "setting": "[1]; [7]", "result": "210 and 199"},
      {"measurement": "Population Apoptotic (%)", "setting": "[1]; [8]", "result": "20.9% and 48.15%"},
      {"measurement": "Population Fragmented Nuclei (%)", "setting": "[1]; [8]", "result": "6.19% and 13.29%"},
      {"measurement": "Population Healthy Nuclei (%)", "setting": "[1]; [8]", "result": "59.28% and 30.07%"},
      {"measurement": "Population Hoechst High Intensity Objects (%)", "setting": "[1]; [8]", "result": 0, "unit": "%"},
      {"measurement": "Population Mitochondria Different-Phenotype (%)", "setting": "[1]; [8]", "result": "56.52% and 46.51%"},
      {"measurement": "Population Mitotic Cells (%)", "setting": "[1]; [8]", "result": "79.1% and 51.85%"},
      {"measurement": "Population Normal (%)", "setting": "[1]; [8]", "result": 100, "unit": "%"},
      {"measurement": "Population Pyknosed Nuclei (%)", "setting": "[1]; [8]", "result": "34.54% and 56.64%"},
      {"measurement": "Population Tubulin-Different-Phenotype (%)", "setting": "[1]; [8]", "result": "93.04% and 86.05%"},
      {"measurement": "Total Cell Count", "setting": "[1]; [8]", "result": "194 and 143"},
      {"measurement": "Population Apoptotic (%)", "setting": "[2]; [3]", "result": "9.36% and 6.29%"},
      {"measurement": "Population Fragmented Nuclei (%)", "setting": "[2]; [3]", "result": "1.17% and 4.02%"},
      {"measurement": "Population Hoechst High Intensity Objects (%)", "setting": "[2]; [3]", "result": "0.58% and 0%"},
      {"measurement": "Population Membrane Permeable-Phenotype (%)", "setting": "[2]; [3]", "result": "0% and 4.17%"},
      {"measurement": "Population Mitochondria Different-Phenotype (%)", "setting": "[2]; [3]", "result": "26.35% and 29.17%"},
      {"measurement": "Population Mitotic Cells (%)", "setting": "[2]; [3]", "result": "90.64% and 93.71%"},
      {"measurement": "Population Normal (%)", "setting": "[2]; [3]", "result": "99.42% and 100%"},
      {"measurement": "Population Pyknosed Nuclei (%)", "setting": "[2]; [3]", "result": "50% and 82.18%"},
      {"measurement": "Total Cell Count", "setting": "[2]; [3]", "result": "344 and 174"},
      {"measurement": "Population Apoptotic (%)", "setting": "[2]; [4]", "result": "11.11% and 17.19%"},
      {"measurement": "Population Fragmented Nuclei (%)", "setting": "[2]; [4]", "result": "4.81% and 3.4%"},
      {"measurement": "Population Hoechst High Intensity Objects (%)", "setting": "[2]; [4]", "result": "0.32% and 0%"},
      {"measurement": "Population Membrane Permeable-Phenotype (%)", "setting": "[2]; [4]", "result": "0% and 7.14%"},
      {"measurement": "Population Mitotic Cells (%)", "setting": "[2]; [4]", "result": "88.89% and 82.81%"},
      {"measurement": "Population Normal (%)", "setting": "[2]; [4]", "result": "99.68% and 100%"},
      {"measurement": "Population Pyknosed Nuclei (%)", "setting": "[2]; [4]", "result": "57.69% and 87.07%"},
      {"measurement": "Population Tubulin-Different-Phenotype (%)", "setting": "[2]; [4]", "result": "52.99% and 57.14%"},
      {"measurement": "Total Cell Count", "setting": "[2]; [4]", "result": "313 and 147"},
      {"measurement": "Population Apoptotic (%)", "setting": "[2]; [5]", "result": "15.57% and 18.97%"},
      {"measurement": "Population Fragmented Nuclei (%)", "setting": "[2]; [5]", "result": "1.6% and 5.42%"},
      {"measurement": "Population Healthy Nuclei (%)", "setting": "[2]; [5]", "result": "73.95% and 24.7%"},
      {"measurement": "Population Hoechst High Intensity Objects (%)", "setting": "[2]; [5]", "result": 0, "unit": "%"},
      {"measurement": "Population Membrane Permeable-Phenotype (%)", "setting": "[2]; [5]", "result": "1.36% and 4.88%"},
      {"measurement": "Population Mitochondria Different-Phenotype (%)", "setting": "[2]; [5]", "result": "10.84% and 17.07%"},
      {"measurement": "Population Mitotic Cells (%)", "setting": "[2]; [5]", "result": "84.43% and 81.03%"},
      {"measurement": "Population Normal (%)", "setting": "[2]; [5]", "result": 100, "unit": "%"}
    ]}
  ]
}
